This passage reports inhibition and IC50 results from ChEMBL document CHEMBL4616636, “A new series of aryl sulfamate derivatives: Design, synthesis, and biological evaluation” (Bioorg Med Chem, 2020).

By inhibition is commonly meant the drop in the measured response relative to a control, in per cent. Usually IC50 stands for the concentration at which inhibition is half-maximal.

For test [1], the target named is T1, Steryl-sulfatase (Homo sapiens) (UniProt P08842).
T1 sequence (whole entry): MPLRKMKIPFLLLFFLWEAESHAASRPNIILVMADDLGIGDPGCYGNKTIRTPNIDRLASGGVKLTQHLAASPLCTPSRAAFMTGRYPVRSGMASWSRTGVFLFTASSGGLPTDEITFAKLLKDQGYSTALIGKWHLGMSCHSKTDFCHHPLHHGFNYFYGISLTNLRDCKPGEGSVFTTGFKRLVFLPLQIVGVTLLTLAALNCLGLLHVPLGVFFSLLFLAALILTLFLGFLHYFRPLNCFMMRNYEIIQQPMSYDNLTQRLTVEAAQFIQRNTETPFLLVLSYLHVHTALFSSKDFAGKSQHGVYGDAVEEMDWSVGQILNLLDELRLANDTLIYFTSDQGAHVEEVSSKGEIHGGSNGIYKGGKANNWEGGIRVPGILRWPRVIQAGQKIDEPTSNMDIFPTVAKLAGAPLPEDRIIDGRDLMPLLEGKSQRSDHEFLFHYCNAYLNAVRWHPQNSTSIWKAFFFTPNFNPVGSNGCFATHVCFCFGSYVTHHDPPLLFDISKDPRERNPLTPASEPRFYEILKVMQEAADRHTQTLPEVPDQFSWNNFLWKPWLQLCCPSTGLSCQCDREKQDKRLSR
The experiment in a line: Inhibition of steroid sulfatase in human JEG3 cell lysates at 10 uM using [3H] E1S as substrate after 1 hr by scintillation spectrometry analysis relative to control. In kind it is cell-free. The following applies: JEG-3. A digest of the protocol:
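JEG-3 placental choriocarcinoma lysate (125 µg protein/mL) incubated 1 h with inhibitor at 10 µM and [3H]E1S brought to 20 µM with unlabelled E1S. Estrone product extracted into toluene, [14C]E1 used to correct for losses, 3H/14C counted by scintillation. Reported as % inhibition versus untreated control, mean ± SEM, n=3.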

Test [2] has as its system T47D. The test is described as follows: Antiproliferative activity against human T47D cells assessed as reduction in cell proliferation measured after 5 days in presence of estradiol sulfate by crystal violet staining based assay. In kind it is functional. Particulars: 120 h. A digest of the protocol:
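T-47D cells kept in EMEM with pyruvate, gentamycin, bicarbonate and 10% FBS at 37 °C, 5% CO2. After 3 days of growth, medium swapped for one with compound, 100 nM estradiol sulfate and 10% charcoal-stripped FBS, then 5 days of incubation. Glutaraldehyde fixation, crystal violet stain, ethanol elution, OD at 578 nm. IC50 reported as mean ± SEM of triplicate assays.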

Test [3] concerns the target T2, Steryl-sulfatase (Homo sapiens, UniProt P08842).
T2 sequence (P08842 whole entry): T1 sequence (whole entry)
The test is described as follows: Inhibition of steroid sulfatase in human JEG3 cell lysates using [3H] E1S as substrate after 1 hr by scintillation spectrometry analysis. In kind it is cell-free, JEG-3. A digest of the protocol:
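Estrone taken into toluene, recovery corrected with [14C]E1, scintillation counting. E1S hydrolysed calculated from 3H counts and substrate specific activity, and IC50 derived from the dose-response.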

Test [4] has as its target T2, Steryl-sulfatase. The test is described as follows: Inhibition of steroid sulfatase in human JEG3 cells using [3H] E1S as substrate incubated for 20 hrs by scintillation spectrometry analysis. In kind it is cell-based, JEG-3. A digest of the protocol:
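Intact JEG-3 monolayers incubated 20 h at 37 °C in serum-free EMEM with [3H]E1S (5 pmol, 60 Ci/mmol), with or without inhibitor at 10 µM. Estrone in the medium separated from E1S by toluene partition, [14C]estrone used to correct for procedural losses. E1S hydrolysed calculated from scintillation counts.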

Molecules are shown by their SMILES.

In the case of `NS(=O)(=O)Oc1ccc(NC(=O)c2cccnc2)cc1`, the inhibition in test [1] came out at 12.9%.
Same read-out and setting: under `Cc1cc(OS(N)(=O)=O)ccc1NC(=O)C12CC3CC(CC(C3)C1)C2` stands 58.5%.
Take `NS(=O)(=O)Oc1ccc(NC(=O)C23CC4CC(CC(C4)C2)C3)cc1F`: in test [1], the inhibition came to 86.3%.
As to `NS(=O)(=O)Oc1ccc2c3c(c(=O)oc2c1)CCCCC3` [IROSUSTAT], the IC50 in test [2] amounted to 920 nM.
Take `NS(=O)(=O)Oc1ccc(NC(=O)C23CC4CC(CC(C4)C2)C3)cc1Cl`: the inhibition in test [1] is 88.6%.
With `NS(=O)(=O)Oc1ccc(C(=O)NC23CC4CC(CC(C4)C2)C3)cc1F`, the inhibition in test [1] was 97.2%. Also, the IC50 is 67.7 nM in test [3] and 3400 nM in test [2].
With `NS(=O)(=O)Oc1ccc(NC(=O)C23CC4CC(CC(C4)C2)C3)cc1Br`, in test [1], the inhibition was 82.7%.
The same measure, in the same setting: the result for `NS(=O)(=O)Oc1ccc(NC(=O)C2CCCCCC2)cc1` reads 52.3%; that for `NS(=O)(=O)Oc1ccc2c(ccn2C(=O)C2CCCCC2)c1`, 14.3%.
Regarding `NS(=O)(=O)Oc1ccc(C(=O)NC23CC4CC(CC(C4)C2)C3)cc1Cl`, the values for the IC50 in test [4], in test [3] and in test [2] were 150 nM, 25.8 nM and 1040 nM, respectively. The inhibition in test [1] came to 98.3%.
`NS(=O)(=O)Oc1ccc(NC(=O)NC23CC4CC(CC(C4)C2)C3)cc1`: in test [1], the inhibition was determined as 5.32%.
Regarding `NS(=O)(=O)Oc1ccc(NC(=O)c2ccccc2)cc1`, in test [1], the inhibition was 25.4%.
Still for that read-out and setting: the result for `NS(=O)(=O)Oc1ccc(C(=O)NC23CC4CC(CC(C4)C2)C3)cc1` reads 90%.
`NS(=O)(=O)Oc1ccc(C(=O)NC23CC4CC(CC(C4)C2)C3)cc1Br`: the inhibition in test [1] was 94.6%. The IC50 in test [3] amounted to 74.1 nM; in test [2], 4670 nM.
Regarding `NS(=O)(=O)Oc1ccc(NC(=O)C2CCCC2)cc1`, the inhibition in test [1] stood at 62%.
With `CN(C(=O)C12CC3CC(CC(C3)C1)C2)c1ccc(OS(N)(=O)=O)cc1`, in test [1], the inhibition turned out to be 61%.
Consider `NS(=O)(=O)Oc1ccc(NC(=O)c2ccc3ccccc3c2)cc1`, for which the inhibition in test [1] worked out at 53.6%.
As for `NS(=O)(=O)Oc1ccc(NC(=O)C23CC4CC(CC(C4)C2)C3)cc1`, the concentration for half-maximal inhibition (IC50) in test [4] stood at 13.6 nM; in test [3], 110 nM; in test [2], 5780 nM. Moreover, the inhibition in test [1] was 93.9%.
In the case of `NS(=O)(=O)Oc1ccc2c(ccn2C(=O)C23CC4CC(CC(C4)C2)C3)c1`, in test [1], the inhibition stood at 63.4%.
Consider `COc1ccc(C(=O)Nc2ccc(OS(N)(=O)=O)cc2)cc1`, for which the inhibition in test [1] turned out to be 72.7%.
`NS(=O)(=O)Oc1ccc(CNC(=O)C23CC4CC(CC(C4)C2)C3)cc1`: the inhibition in test [1] is -5.3%.
Regarding `NS(=O)(=O)Oc1ccc(NC(=O)c2ccc(Cl)cc2)cc1`, the inhibition in test [1] is 24.6%.
